In ChEMBL document CHEMBL1157794, “Discovery of N-[(4R)-6-(4-chlorophenyl)-7-(2,4-dichlorophenyl)-2,2-dimethyl-3,4-dihydro-2H-pyrano[2,3-b]pyridin-4-yl]-5-methyl-1H-pyrazole-3-carboxamide (MK-5596) as a novel cannabinoid-1 receptor (CB1R) inverse agonist for the treatment of obesity” (J Med Chem, 2010):

Legend:
[1] = Bioavailability in Sprague-Dawley rat at 1 mg/kg, iv and 2 mg/kg, po; format: ADME, organism-based; settings: in vivo
Procedure, shortened: (§1)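 Male Sprague-Dawley rats dosed 1 mg/kg iv and 2 mg/kg po; male beagle dogs and rhesus monkeys 0.2 mg/kg iv and 0.4 mg/kg po. Iv vehicle EtOH/PEG400/water 20:50:30 (rat) or 20:40:40 v/v/v (dog, monkey); oral vehicle Imwitor 742/Tween-80 1:1 w/w. Clearance, Vdss, t1/2, Cmax, F and dose-normalized oral AUC derived.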

[2] = Half life in Sprague-Dawley rat at 1 mg/kg, iv and 2 mg/kg, po; format: ADME, organism-based; settings: in vivo; procedure, shortened: as §1
[3] = Drug level in P-gp deficient CF1 mouse plasma at 1 mg/kg, iv measured after 4 hrs; format: ADME, organism-based; design: dose 1 mg/kg, route intravenous; settings: read-out: Drug uptake
Procedure, shortened: (§2)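 Single iv 1 mg/kg to wild-type and P-gp deficient CF-1 mice; parent levels in plasma and brain measured 4 h postdose; brain/plasma ratio calculated.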

[4] = Drug level in wild type MDR1a-expressing mouse plasma at 1 mg/kg, iv measured after 4 hrs; format: ADME, organism-based; design: dose 1 mg/kg, route intravenous; settings: read-out: Drug uptake; procedure, shortened: as §2
[5] = Drug level in diet-induced obese rat plasma at 0.3 mg/kg, po measured after 24 hrs of last dose on day 13; format: ADME, organism-based; design: dose 0.3 mg/kg, route oral; settings: read-out: Drug uptake
Procedure, shortened: (§3)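 Separate parallel 13-day pharmacokinetic study in DIO rats at 0.3 mg/kg; plasma and brain levels determined 24 h after last dose.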

[6] = Cmax in Sprague-Dawley rat at 1 mg/kg, iv and 2 mg/kg, po; format: ADME, organism-based; settings: in vivo; procedure, shortened: as §1
[7] = Oral bioavailability in rhesus monkey at 0.4 mg/kg; format: ADME, organism-based, Macaca mulatta; settings: in vivo
Procedure, shortened: (§4)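 Male Sprague-Dawley rats received 1 mg/kg iv and 2 mg/kg po. Male beagle dogs and rhesus monkeys received 0.2 mg/kg iv and 0.4 mg/kg po. The iv solution was EtOH/PEG400/water, 20:50:30 v/v/v for rats and 20:40:40 v/v/v for dogs and monkeys. The oral solution was Imwitor742/Tween-80 (1:1 w/w) for all species.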

[8] = system: Rhesus monkey; assay: Dose normalized AUC in rhesus monkey at 0.4 mg/kg, po; format: ADME, organism-based, Macaca mulatta; design: dose 0.4 mg/kg, route oral; settings: in vivo; procedure, shortened: as §1
[9] = Drug level in diet-induced obese rat brain at 0.3 mg/kg, po measured after 18 hrs of last dose on day 13; format: ADME, organism-based; design: dose 0.3 mg/kg, route oral; settings: read-out: Drug uptake
Procedure, shortened: (§5)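 At end of 13-day chronic efficacy study in DIO rats dosed orally at 0.3 mg/kg, plasma and brain drug levels measured 18 h after last dose.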

[10] = Half life in rhesus monkey at 0.4 mg/kg, po; format: ADME, organism-based, Macaca mulatta; design: dose 0.4 mg/kg, route oral; settings: in vivo; procedure, shortened: as §1
[11] = Plasma clearance in Beagle dog at 0.2 mg/kg, iv; format: ADME, organism-based, Canis lupus familiaris; design: dose 0.2 mg/kg, route intravenous; procedure, shortened: as §4
[12] = Plasma concentration in dog at 1 mg/kg, iv administered for 30 mins; format: ADME, organism-based, Canis lupus familiaris; design: dose 1 mg/kg, route intravenous
Procedure, shortened: (§6)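 Anesthetized dogs given iv infusions, each spread evenly over 30 min, at rising cumulative doses of 1, 3 and 10 mg/kg. Peak plasma levels were measured during each dose. Arterial pressure, heart rate and ECG intervals (PR, QRS, QTc) were monitored against vehicle-treated dogs.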

[13] = Cmax in Beagle dog at 0.4 mg/kg, po; settings: in vivo
[14] = Drug level in diet-induced obese rat brain at 0.3 mg/kg, po measured after 24 hrs of last dose on day 13; format: ADME, organism-based; design: dose 0.3 mg/kg, route oral; settings: read-out: Drug uptake; procedure, shortened: as §3
[15] = Cmax in rhesus monkey at 0.4 mg/kg, po; format: ADME, organism-based, Macaca mulatta; design: dose 0.4 mg/kg, route oral; settings: in vivo; procedure, shortened: as §1
[16] = Drug level in wild type MDR1a-expressing mouse brain at 1 mg/kg, iv measured after 4 hrs; format: ADME, organism-based; design: dose 1 mg/kg, route intravenous; settings: read-out: Drug uptake; procedure, shortened: as §2
[17] = Plasma concentration in dog at 10 mg/kg, iv administered for 30 mins; format: ADME, organism-based, Canis lupus familiaris; design: dose 10 mg/kg, route intravenous; procedure, shortened: as §6
[18] = system: Rattus norvegicus; assay: Dose normalized AUC in Sprague-Dawley rat assessed as per mg of plasma protein at 2 mg/kg, po; format: ADME, organism-based; design: dose 2 mg/kg, route oral; settings: in vivo
[19] = Bioavailability in Beagle dog at 0.2 mg/kg, iv; format: ADME, organism-based, Canis lupus familiaris; settings: in vivo; procedure, shortened: as §1
[20] = Drug level in diet-induced obese rat plasma at 0.3 mg/kg, po measured after 18 hrs of last dose on day 13; format: ADME, organism-based; design: dose 0.3 mg/kg, route oral; settings: read-out: Drug uptake; procedure, shortened: as §5
[21] = Ratio of drug level in brain to plasma in P-gp deficient CF1 mouse at 1 mg/kg, iv measured after 4 hrs; format: ADME, organism-based; design: dose 1 mg/kg, route intravenous; settings: brain and plasma, read-out: BPR
Procedure, shortened: (§7)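 Single iv dose of 1 mg/kg given to wild-type and P-gp deficient CF-1 mice. Parent levels in plasma and brain determined 4 h postdose. Brain-to-plasma ratio calculated from these levels.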

[22] = Metabolic stability in bile-duct cannulated rat bile assessed as compound remaining at 2 mg/kg, po up to 72 hrs; format: ADME, organism-based; design: dose 2 mg/kg, route oral; settings: read-out: Stability
Procedure, shortened: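 [3H]-labelled compound formulated in Imwitor 742/Tween-80 (1:1), given orally at 2 mg/kg to bile duct-cannulated rats; bile, feces and urine collected over 72 h; radioactivity recovery and radioprofiles of parent and metabolites determined.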

[23] = system: Canis familiaris; assay: Dose normalized AUC in Beagle dog at 0.4 mg/kg, po; settings: in vivo
[24] = Ratio of drug level in brain to plasma in diet-induced obese rat at 0.3 mg/kg, po measured after 18 hrs of last dose on day 13; format: ADME, organism-based; design: dose 0.3 mg/kg, route oral; settings: brain and plasma, read-out: BPR
Procedure, shortened: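 DIO rats dosed daily for 13 days at 0.3 mg/kg in the chronic efficacy study. Plasma and brain levels determined 18 h after the last dose. Brain/plasma exposure ratio calculated.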

[25] = Plasma clearance in Sprague-Dawley rat at 1 mg/kg, iv and 2 mg/kg, po; format: ADME, organism-based; procedure, shortened: as §4
[26] = Drug level in P-gp deficient CF1 mouse brain at 1 mg/kg, iv measured after 4 hrs; format: ADME, organism-based; design: dose 1 mg/kg, route intravenous; settings: read-out: Drug uptake; procedure, shortened: as §2
[27] = system: Rhesus monkey; assay: Volume of distribution at steady state in rhesus monkey at 0.4 mg/kg, po; format: ADME, organism-based, Macaca mulatta; design: dose 0.4 mg/kg, route oral; settings: in vivo; procedure, shortened: as §4
[28] = Plasma clearance in rhesus monkey at 0.4 mg/kg, po; format: ADME, organism-based, Macaca mulatta; design: dose 0.4 mg/kg, route oral; procedure, shortened: as §4
[29] = Volume of distribution at steady state in Beagle dog at 0.2 mg/kg, iv; format: ADME, organism-based, Canis lupus familiaris; design: dose 0.2 mg/kg, route intravenous; settings: in vivo, read-out: Vdss; procedure, shortened: as §4
[30] = Plasma concentration in dog at 3 mg/kg, iv administered for 30 mins; format: ADME, organism-based, Canis lupus familiaris; design: dose 3 mg/kg, route intravenous; procedure, shortened: as §6
[31] = Half life in Beagle dog at 0.2 mg/kg, iv; format: ADME, organism-based, Canis lupus familiaris; design: dose 0.2 mg/kg, route intravenous; settings: in vivo; procedure, shortened: as §1
[32] = Volume of distribution at steady state in Sprague-Dawley rat at 1 mg/kg, iv and 2 mg/kg, po; format: ADME, organism-based; settings: in vivo, read-out: Vdss; procedure, shortened: as §4
[33] = Ratio of drug level in brain to plasma in diet-induced obese rat at 0.3 mg/kg, po measured after 24 hrs of last dose on day 13; format: ADME, organism-based; design: dose 0.3 mg/kg, route oral; settings: brain and plasma, read-out: BPR
Procedure, shortened: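 Separate 13-day parallel pharmacokinetic study in DIO rats at 0.3 mg/kg. Plasma and brain exposures determined 24 h after the last dose. Brain/plasma ratio calculated.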

[34] = Ratio of drug level in brain to plasma in wild type MDR1a-expressing mouse at 1 mg/kg, iv measured after 4 hrs; format: ADME, organism-based; design: dose 1 mg/kg, route intravenous; settings: brain and plasma, read-out: BPR; procedure, shortened: as §7

CC1(C)C[C@@H](NC(=O)c2ccccc2N)c2cc(-c3ccc(Cl)cc3)c(-c3ccc(Cl)cc3Cl)nc2O1
bioavailability [1]: 5% | half-life [2]: 7.4 h

CC1(C)C[C@@H](NC(=O)c2ccccc2O)c2cc(-c3ccc(Cl)cc3)c(-c3ccc(Cl)cc3Cl)nc2O1
bioavailability [1]: 1% | half-life [2]: 1.9 h

CC1(C)CC(NC(=O)CC(O)C(F)(F)F)c2cc(-c3ccc(Cl)cc3)c(-c3ccc(Cl)cc3Cl)nc2O1 (racemic) [N-[6-(4-CHLOROPHENYL)-7-(2,4-DICHLOROPHENYL)-2,2-DIMETHYL-3,4-DIHYDRO-2H-PYRANO[2,3-B]PYRIDINE-4-YL]-4,4,4-TRIFLUORO-3-HYDROXYBUTANAMIDE (DIASTEREOMERIC MIX)]
bioavailability [1]: 41% | half-life [2]: 8.2 h

Cc1cc(C(=O)N[C@@H]2CC(C)(C)Oc3nc(-c4ccc(Cl)cc4Cl)c(-c4ccc(Cl)cc4)cc32)n[nH]1
concentration at 4 h [3]: 300 nM | concentration at 4 h [4]: 410 nM | concentration at 24 h [5]: 135 nM | Cmax [6]: 1030 nM | bioavailability [1]: 91% | bioavailability [7]: 46% | AUC [8]: 6.1 µM·kg·h/mg | concentration at 18 h [9]: 110 nM | half-life [10]: 15 h | clearance [11]: 1.1 mL/min/kg | concentration at 0.5 h [12]: 1630 nM | Cmax [13]: 150 nM | concentration at 24 h [14]: 74 nM | Cmax [15]: 90 nM | concentration at 4 h [16]: 270 nM | concentration at 0.5 h [17]: 6960 nM | AUC [18]: 11 µM·kg·h/mg | bioavailability [19]: 65% | concentration at 18 h [20]: 180 nM | Kp at 4 h [21]: 4.66 | remaining at 72 h [22]: 30% | AUC [23]: 18 µM·kg·h/mg | Kp at 18 h [24]: 0.63 | clearance [25]: 4.5 mL/min/kg | concentration at 4 h [26]: 1400 nM | Vdss [27]: 2.4 L/kg | CL/F [28]: 2.3 mL/min/kg | half-life [2]: 8.5 h | Vd [29]: 5.7 L/kg | concentration at 0.5 h [30]: 3260 nM | half-life [31]: 60 h | Vd [32]: 3 L/kg | Kp at 24 h [33]: 0.55 | Kp at 4 h [34]: 0.66

CC(O)C(=O)NC1CC(C)(C)Oc2nc(-c3ccc(Cl)cc3Cl)c(-c3ccc(Cl)cc3)cc21 (single isomer, unassigned)
bioavailability [1]: 100% | half-life [2]: 7.9 h
